In experiment [1] the test system is Mustela putorius furo. Description: In vivo antagonism of cisplatin-induced emesis in ferret measured as emetic episodes, twice the dose of 3 mg/kg and in 3 ferrets. It counts as functional. The gist of the method:
(§1)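 Nonfasted castrated male Fitch ferrets (1–1.5 kg) had jugular catheters implanted ≥48 h earlier under anesthesia. Compounds or saline were given iv twice, 5 min before and 90 min after cisplatin (12 mg/kg iv; 12 mg/mL in warm 0.9% saline). Emesis was observed up to 4 h; events within 1 min counted as one episode. Results were given as mean emetic episodes and % protection versus a pooled historical/concurrent control. t test versus saline.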

Experiment [2] deals with D(2) dopamine receptor (Rattus norvegicus) (UniProt P61169). Description: In vivo antagonism activity against D2 receptor was measured as stereotypy in rat when administered subcutaneously. The format is functional, organism-based. The gist of the method: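 Male Long Evans rats (275 g) were dosed sc in dilute aqueous HCl (pH 4.5-5.5) 30 min before apomorphine (1 mg/kg sc).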

The target is the same in experiment [3]. The experiment in a line: In vivo antagonistic activity against dopamine D2 receptor was measured as catalepsy in rat when administered subcutaneously. It counts as functional, organism-based. An outline of the steps: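 Male Long Evans rats (275 g) received graded sc doses in dilute aqueous HCl (pH 4.5-5.5). They were observed 180 min for catalepsy, scored when the animal stayed stationary ≥15 s on a four-cork template.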

The test system of experiment [4] is Canis familiaris. The experiment in a line: in vivo antagonism of cisplatin-induced emesis in dog measured as emetic episodes, twice the dose of 0.3 mg/kg in 2 dogs. It counts as functional, Canis lupus familiaris.
The next experiment has as its target D(2) dopamine receptor (Rattus norvegicus, UniProt P61169). Description: In vitro antagonistic activity against Dopamine receptor D2 was evaluated for the inhibition of [3H]spiperone binding. An outline of the steps: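 Rat striatal membranes were prepared by differential centrifugation in 50 mM Tris pH 7.4 at 4 °C. Membrane protein (10 mg) was incubated 15 min at 37 °C with 0.1 nM [3H]spiperone and varying competitor concentrations. Buffer: 50 mM Tris HCl pH 7.5, 0.1% ascorbic acid, pargyline, 120 mM NaCl, 5 mM KCl, 2 mM CaCl2, 1 mM MgCl2. (+)-Butaclamol defined nonspecific binding. Bound ligand was collected by filtration and scintillation counted. IC50 by log-logit regression.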

For experiment [5], the system named is Mustela putorius furo. The experiment in a line: In vivo antagonism of cisplatin-induced emesis in ferret measured as percentage protection for twice the dose of 3 mg/kg and in 3 ferrets. The format is functional. The gist of the method: as §1
Experiment [6] has as its target D(2) dopamine receptor (Canis lupus familiaris) (UniProt Q9GJU1). Description: In vivo antagonism activity against dopamine D2 receptor was measured as emesis in dog when administered subcutaneously. The format is functional, organism-based.
Experiment [7] relates to Canis familiaris. The experiment in a line: In vivo antagonism of cisplatin-induced emesis in dog measured as percentage protection for twice the dose of 0.3 mg/kg in 2 dogs. It counts as functional, Canis lupus familiaris. The gist of the method:
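Nonfasted mature male or female beagles were dosed sc twice, 30 min before and 120 min after cisplatin (3 mg/kg iv; 3 mg/mL in warm 0.9% saline, used immediately). Emesis was observed up to 5 h; events within 2 min counted as one episode. Results were given as mean emetic episodes and % protection versus a dynamic control (historical and concurrent saline means pooled). t test versus saline.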

The source of these data is ChEMBL document CHEMBL1124174, “Substituted benzamides. 1. Potential nondopaminergic antagonists of chemotherapy-induced nausea and emesis” (J Med Chem, 1988).

The term ED50 denotes the midpoint of the dose-response relation. Low values mean an effect at a small dose, high ones a need for a large dose. In general, pIC50 refers to the IC50 on a negative log10 scale, so that one unit is a factor of ten. The low end stands for a large IC50, the high end for a small IC50.

pIC50: −log10 of the molar value. A value given as a limit tells only on which side of the number the result lay.

Sequence of D(2) dopamine receptor (Rattus norvegicus) (P61169 whole entry): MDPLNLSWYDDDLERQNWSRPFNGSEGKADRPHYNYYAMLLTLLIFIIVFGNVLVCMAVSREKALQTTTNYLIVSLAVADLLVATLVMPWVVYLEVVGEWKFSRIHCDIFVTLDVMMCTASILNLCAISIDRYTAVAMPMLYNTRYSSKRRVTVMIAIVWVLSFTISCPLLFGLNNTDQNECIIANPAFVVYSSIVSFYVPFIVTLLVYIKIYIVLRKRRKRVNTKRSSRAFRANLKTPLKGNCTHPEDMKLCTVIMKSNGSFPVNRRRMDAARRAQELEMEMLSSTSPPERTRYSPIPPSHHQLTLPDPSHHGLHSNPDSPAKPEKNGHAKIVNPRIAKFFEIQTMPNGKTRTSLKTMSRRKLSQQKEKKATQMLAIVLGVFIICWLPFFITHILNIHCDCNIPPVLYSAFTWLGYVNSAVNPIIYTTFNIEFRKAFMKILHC
Sequence of D(2) dopamine receptor (P61169 whole entry): as above
Sequence of D(2) dopamine receptor (Canis lupus familiaris) (Q9GJU1 whole entry): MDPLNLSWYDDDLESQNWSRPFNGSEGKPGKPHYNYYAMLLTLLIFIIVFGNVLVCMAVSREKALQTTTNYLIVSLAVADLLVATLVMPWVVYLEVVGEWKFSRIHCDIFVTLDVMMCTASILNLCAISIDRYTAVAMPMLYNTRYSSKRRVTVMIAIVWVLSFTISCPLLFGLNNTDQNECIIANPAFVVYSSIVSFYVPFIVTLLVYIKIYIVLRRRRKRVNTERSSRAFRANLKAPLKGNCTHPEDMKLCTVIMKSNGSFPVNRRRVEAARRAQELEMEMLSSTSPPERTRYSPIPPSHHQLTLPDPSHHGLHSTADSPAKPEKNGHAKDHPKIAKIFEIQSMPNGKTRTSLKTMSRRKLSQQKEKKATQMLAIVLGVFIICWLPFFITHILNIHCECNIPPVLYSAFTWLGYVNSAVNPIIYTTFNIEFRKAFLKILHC

In the case of `CCN(CC)CCNC(=O)c1cc(Cl)c(N)cc1OCC(=O)Cc1ccccc1`, the Emetic episodes in the experiment with Mustela putorius furo [1] was 0; in the experiment on Canis familiaris [4], 13. Also, the ED50 was greater than 40 mg/kg in experiment [2], greater than 40 mg/kg in experiment [3] and greater than 3 mg/kg in experiment [6]. Further, the negative logarithm of the IC50 (pIC50) at D(2) dopamine receptor was less than 6.00. In addition, the Protection in the experiment on Mustela putorius furo [5] came to 100%; in the experiment on Canis familiaris [7], 0%.
